# Experiments:
# [1] = Solubility of the compound at pH 7.4 after 18 hrs by UV spectroscopic analysis; type: physicochemical; settings: buffer
# How it was run: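 Kinetic solubility. A 10 mM stock is diluted 1:100 into PBS pH 7.4 and incubated 18 h at room temperature, then filtered; the filtrate is mixed 1:1 with 1-propanol. UV spectrum (250–500 nm) compared by AUC with a 1-propanol/PBS reference. Single experiment in triplicate.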
# [2] = Permeability of the compound at pH 7.4 after 30 mins by PAMPA; type: ADME; settings: read-out: permeability
# How it was run: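 PAMPA at pH 7.4. A 10 mM DMSO stock is diluted into system solution buffer; its UV spectrum serves as reference. Membrane painted with GIT lipid, acceptor chamber holds acceptor solution buffer. Sandwich stirred for 30 min, aqueous boundary layer set to 40. Donor and acceptor UV spectra read at 250–500 nm. Permeability coefficient from the AUCs of reference, donor and acceptor. Single experiment in triplicate.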
# [3] = Dissociation constant, pKa of the compound; type: physicochemical
# Plasmodium falciparum [4] = assay: Antimalarial activity against chloroquine-sensitive Plasmodium falciparum 3D7 infected in human erythrocytes assessed as reduction in parasitemia after 72 hrs by spectrophotometry; type: functional, organism-based; settings: 3D7, 72 h
# Plasmodium falciparum [5] = assay: Antimalarial activity against chloroquine-resistant Plasmodium falciparum K1 infected in human erythrocytes assessed as reduction in parasitemia after 72 hrs by spectrophotometry; type: functional, organism-based; settings: K1, 72 h
# Plasmodium falciparum [6] = assay: Ratio of EC50 for chloroquine-resistant Plasmodium falciparum K1 infected in human erythrocytes to EC50 for chloroquine-sensitive Plasmodium falciparum 3D7 infected in human erythrocytes; type: functional
# HepG2 = assay: Cytotoxicity against human HepG2 cells assessed as intracellular ATP level after 72 hrs by Celltiter-Glo luminescent assay; type: cell-based; settings: HepG2, 72 h
# [7] = Ratio of EC50 for human HepG2 cells to EC50 for Plasmodium falciparum 3D7 infected in human erythrocytes
# [8] = Ratio of EC50 for human HepG2 cells to EC50 for Plasmodium falciparum K1 infected in human erythrocytes
SMILES,solubility at 18 h [1],Papp at 0.5 h [2],pKa [3],EC50 (Plasmodium falciparum [4]),EC50 (Plasmodium falciparum [5]),Ratio EC50 (Plasmodium falciparum [6]),EC50 (HepG2),Ratio EC50 [7],Ratio EC50 [8]
COc1cccc(CNCCCNc2ccnc3cc(-c4ccccc4)ccc23)c1O,32 µM,237 ×10⁻⁶ cm/s,9.47,9 nM,1940 nM,212.7,3210 nM,353,1.7
COc1ccc(F)cc1CNCCCNc1ccnc2cc(Cc3cc(C)cc(C)c3)ccc12,4.2 µM,23 ×10⁻⁶ cm/s,9.47,34 nM,794 nM,23.1,940 nM,27.4,1.2
COc1cccc(Oc2ccc3c(NCCCNCc4ccco4)ccnc3c2)c1,14.5 µM,317 ×10⁻⁶ cm/s,9.28,9 nM,153 nM,17.4,15500 nM,1763,102
c1ccc(-c2ccc3c(NCCCNCc4ccc5c(c4)OCO5)ccnc3c2)cc1,32 µM,237 ×10⁻⁶ cm/s,9.47,17 nM,29 nM,1.7,4070 nM,234,138.9
Cc1cc(C)cc(Cc2ccc3c(NCCCNCc4ccc5c(c4)OCO5)ccnc3c2)c1,4.2 µM,23 ×10⁻⁶ cm/s,9.47,41 nM,1040 nM,25.6,2250 nM,55.5,2.2
CCC(CC)c1ccc2c(NCCCNCc3cccc(OC)c3O)ccnc2c1,4.2 µM,23 ×10⁻⁶ cm/s,9.47,4 nM,273 nM,68.3,410 nM,103.3,1.5
Fc1ccc(Cc2ccc3c(NCCCNCc4ccco4)ccnc3c2)c(Cl)c1,4.2 µM,23 ×10⁻⁶ cm/s,9.47,20 nM,1220 nM,62.1,5730 nM,290.8,4.7
c1ccc(Cc2ccc3c(NCCCNCc4ccco4)ccnc3c2)cc1,4.2 µM,23 ×10⁻⁶ cm/s,9.47,40 nM,3550 nM,89.9,16000 nM,405.1,4.5
c1coc(CNCCCNc2ccnc3cc(CC4CCCCC4)ccc23)c1,4.2 µM,23 ×10⁻⁶ cm/s,9.47,55 nM,621 nM,11.2,1700 nM,30.7,2.7
COc1cccc(CNCCCNc2ccnc3cc(Oc4ccc(F)cc4)ccc23)c1O,14.5 µM,317 ×10⁻⁶ cm/s,9.28,11 nM,3130 nM,282.2,11000 nM,990,4
c1cc(NCCCNCc2ccc3c(c2)OCO3)c2ccc(Cc3ccc4c(c3)OCO4)cc2n1,32 µM,237 ×10⁻⁶ cm/s,9.47,26 nM,27 nM,1,4790 nM,185,178.8
CC(C)Cc1ccc2c(NCCCNCc3ccc4c(c3)OCO4)ccnc2c1,4.2 µM,23 ×10⁻⁶ cm/s,9.47,66 nM,1810 nM,27.7,2380 nM,36.3,1.3
CC(C)CCc1ccc2c(NCCCNCc3ccc4c(c3)OCO4)ccnc2c1,4.2 µM,23 ×10⁻⁶ cm/s,9.47,27 nM,206 nM,7.6,2800 nM,103.1,13.5
FC(F)(F)c1cc(-c2ccc3c(NCCCNCc4ccc5c(c4)OCO5)ccnc3c2)cc(C(F)(F)F)c1,32 µM,237 ×10⁻⁶ cm/s,9.47,284 nM,604 nM,2.1,1160 nM,4.1,1.9
COc1ccc(F)cc1CNCCCNc1ccnc2cc(Oc3cccc(N(C)C)c3)ccc12,14.5 µM,317 ×10⁻⁶ cm/s,9.28,7 nM,31 nM,4.7,3300 nM,514,110
CCC(CC)c1ccc2c(NCCCNCc3ccc4c(c3)OCO4)ccnc2c1,4.2 µM,23 ×10⁻⁶ cm/s,9.47,27 nM,1060 nM,39.5,6350 nM,235.1,6
COc1ccc(F)cc1CNCCCNc1ccnc2cc(-c3cccc4ccccc34)ccc12,32 µM,237 ×10⁻⁶ cm/s,9.47,1150 nM,1030 nM,0.9,16000 nM,13.9,15.5
COc1cccc(CNCCCNc2ccnc3cc(CC(C)C)ccc23)c1O,4.2 µM,23 ×10⁻⁶ cm/s,9.47,20 nM,8130 nM,402.5,2920 nM,144.5,0.4
CN(C)c1cccc(Oc2ccc3c(NCCCNCc4ccc5c(c4)OCO5)ccnc3c2)c1,14.5 µM,317 ×10⁻⁶ cm/s,9.28,1360 nM,3930 nM,2.9,16000 nM,12,4
COc1ccc(F)cc1CNCCCNc1ccnc2cc(Oc3ccccc3OC)ccc12,14.5 µM,317 ×10⁻⁶ cm/s,9.28,22 nM,960 nM,44,6400 nM,293,7
c1coc(CNCCCNc2ccnc3cc(C4CCCCC4)ccc23)c1,4.2 µM,23 ×10⁻⁶ cm/s,9.47,118 nM,3900 nM,33.1,4760 nM,40.4,1.2
